Laboratory results taken from ChEMBL document CHEMBL4138290, “Highly Oxidized Guaianolide Sesquiterpenoids with Potential Anti-inflammatory Activity from Chrysanthemum indicum” (J Nat Prod, 2018).
Calls of active or inactive are those of the source. No cut-off for these calls is given here.

Columns and labels:
RAW264.7 [1] = assay: Antiinflammatory activity in mouse RAW264.7 cells assessed as inhibition of LPS-induced NO production after 18 hrs by Griess assay; type: functional, cell-based; conditions: RAW264.7, 18 h
In short: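 RAW264.7 murine macrophages (DMEM, 10% FBS, pen-strep, 37 °C, 5% CO2) seeded 6 × 10^4 cells/well for 18 h. Compound added with 1 μg/mL LPS for 18 h. Supernatant nitrite read with Griess reagent (10 min, OD 540 nm). Inhibition relative to DMSO-only control. L-NMMA as positive control. IC50 is mean ± SD of three independent experiments.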

RAW264.7 [2] = assay: Cytotoxicity against LPS-induced mouse RAW264.7 cells assessed as reduction in cell viability at 6.25 uM after 18 hrs by MTT assay; type: cell-based; conditions: raw264.7, 18 h
In short: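 RAW264.7 cells were seeded at 5 × 10^3/well for 18 h, then exposed to compound at various concentrations with or without LPS (1.0 μg/mL) for 18 h. MTT (5 mg/mL, 20 μL) added for 4 h. Formazan dissolved in DMSO and read at 570 nm. Viability is relative to the DMSO-only control, set as 100%.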

RAW264.7 [3] = assay: Downregulation of COX-2 in LPS-induced mouse RAW264.7 cells at 2.5 uM by Western blot analysis; type: functional, cell-based
In short: (§1)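 Western blot in RAW264.7 cells treated with compound under LPS (1 μg/mL) stimulation. Cells lysed in 1% RIPA and protein quantified by BCA. SDS-PAGE, PVDF transfer, 5% skim milk block for 2 h at 25 °C, primary antibody 12 h at 4 °C, then secondary at room temperature.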

RAW264.7 [4] = assay: Downregulation of iNOS in LPS-induced mouse RAW264.7 cells at 2.5 uM by Western blot analysis; type: functional, cell-based; in short: as §1
RAW264.7 [5] = assay: Inhibition of NF-kappaB in LPS-induced mouse RAW264.7 cells assessed as decrease in STAT3 phosphorylation at 1.25 to 5 uM by Western blot analysis; type: cell-based; in short: as §1
RAW264.7 [6] = assay: Downregulation of total NF-kappaB level in LPS-induced mouse RAW264.7 cells at 1.25 to 5 uM by Western blot analysis; type: functional, cell-based; in short: as §1
[7] = molecular target: Transcription factor p65 (Mus musculus) (UniProt Q04207); assay: Inhibition of LPS-induced NF-kB p65 nuclear translocation in mouse RAW264.7 cells at 1.25 to 5 uM by Western blot analysis; type: cell-based; in short: as §1
RAW264.7 [8] = assay: Inhibition of ERK phosphorylation in LPS-induced mouse RAW264.7 cells at 1.25 to 5 uM incubated with compound for 1 hr followed by LPS stimulation measured after 4 hrs by Western blot analysis; type: cell-based
In short: (§2)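 Western blot of MAPK phosphorylation in RAW264.7 cells. Cells pretreated with or without compound (1.25, 2.5, 5.0 μM) for 1 h, then LPS (0.1 μg/mL) for 4 h. Lysed in 1% RIPA, BCA protein assay, SDS-PAGE, PVDF, milk block 2 h at 25 °C, primary antibody 12 h at 4 °C, then secondary at room temperature.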

RAW264.7 [9] = assay: Inhibition of JNK phosphorylation in LPS-induced mouse RAW264.7 cells at 1.25 to 5 uM incubated with compound for 1 hr followed by LPS stimulation measured after 4 hrs by Western blot analysis; type: cell-based; in short: as §2
[10] = molecular target: MAP kinase p38 (Mus musculus) (UniProt P47811+O08911+Q9WUI1+Q9Z1B7); assay: Inhibition of p38 phosphorylation in LPS-induced mouse RAW264.7 cells at 1.25 to 5 uM incubated with compound for 1 hr followed by LPS stimulation measured after 4 hrs by Western blot analysis; type: cell-based; in short: as §2

Sequence of Transcription factor p65 (Mus musculus) (Q04207 whole entry): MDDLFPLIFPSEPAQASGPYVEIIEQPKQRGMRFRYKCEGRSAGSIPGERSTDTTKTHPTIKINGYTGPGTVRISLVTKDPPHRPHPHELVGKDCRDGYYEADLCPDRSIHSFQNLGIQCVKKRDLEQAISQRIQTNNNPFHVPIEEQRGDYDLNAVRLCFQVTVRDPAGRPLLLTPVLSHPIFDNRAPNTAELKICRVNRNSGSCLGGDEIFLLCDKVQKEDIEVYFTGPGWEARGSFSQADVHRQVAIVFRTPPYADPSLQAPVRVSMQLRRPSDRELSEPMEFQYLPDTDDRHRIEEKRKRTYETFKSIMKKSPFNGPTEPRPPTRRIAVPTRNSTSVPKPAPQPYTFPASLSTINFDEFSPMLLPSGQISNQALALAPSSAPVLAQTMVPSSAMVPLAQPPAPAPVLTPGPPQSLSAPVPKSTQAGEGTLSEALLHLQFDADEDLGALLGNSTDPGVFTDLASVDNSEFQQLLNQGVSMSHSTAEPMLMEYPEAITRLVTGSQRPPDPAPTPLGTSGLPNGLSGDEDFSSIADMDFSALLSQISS

Compound | IC50 (RAW264.7 [1]) [µM] | further results
C=C1C(=O)O[C@H]2[C@H]1C[C@@H](OC(=O)C=C(C)C)[C@@](C)(O)[C@@]13O[C@@H]1[C@@H]1O[C@]1(C)[C@H]23 | 4.8 | –
C=C1C(=O)O[C@H]2[C@H]1CC[C@@](C)(O)[C@]13C=C[C@](C)([C@@H]21)[C@]1(C3)C(=O)O[C@H]2[C@H]1CC[C@@](C)(O)[C@]13O[C@H]1[C@@H](O)[C@](C)(O)[C@H]23 | > 50 | –
C=C1C(=O)O[C@H]2[C@H]1C[C@@H](OC(=O)/C(C)=C\C)[C@@](C)(O)[C@]13O[C@H]1[C@@H](O)[C@@](C)(O)[C@H]23 | 7.1 | –
C=C1C(=O)O[C@H]2[C@H]1C[C@@H](OC(=O)/C(C)=C/C)[C@@](C)(O)[C@@]13O[C@@H]1[C@@H]1O[C@]1(C)[C@H]23 | 3.9 | –
C=C1C(=O)O[C@H]2[C@H]1C[C@@H](OC(=O)/C(C)=C\C)[C@@](C)(O)[C@]13O[C@H]1[C@H]1O[C@@]1(C)[C@H]23 | 4 | –
C=C1C(=O)O[C@H]2[C@H]1CC[C@@](C)(O)[C@]13C=C[C@](C)([C@@H]21)[C@]1(C3)C(=O)O[C@H]2[C@H]1CC[C@@](C)(O)[C@]13O[C@H]1[C@@H](O)[C@@](C)(O)[C@H]23 | > 50 | –
C=C1C(=O)O[C@H]2[C@@H]1[C@@H](OC(=O)/C(C)=C/C)C[C@@](C)(O)[C@@]13C=C[C@@](C)(OO1)[C@H]23 | 3.4 | –
C=C1C(=O)O[C@H]2[C@H]1C[C@@H](OC(=O)/C(C)=C\C)[C@@](C)(O)[C@@]13O[C@@H]1[C@@H]1O[C@]1(C)[C@H]23 | 1.4 | Activity (RAW264.7 [2]): Non-Toxic; Activity (RAW264.7 [3]): Active; Activity (RAW264.7 [4]): Active; inhibition (RAW264.7 [5]): Active; Activity (RAW264.7 [6]): Active; inhibition [7]: Active; inhibition (RAW264.7 [8]): Active; inhibition (RAW264.7 [9]): Active; inhibition [10]: Active
C=C1C(=O)O[C@H]2[C@H]1CC[C@@](C)(O)[C@]13O[C@H]1[C@@H](O)[C@](C)(O)[C@H]23 | 21.5 | –
C=C1C(=O)O[C@H]2[C@H]1C[C@@H](OC(=O)/C(C)=C/C)[C@@](C)(O)[C@]13O[C@H]1[C@H]1O[C@@]1(C)[C@H]23 | 6.3 | –
C=C(C)C(=O)O[C@@H]1C[C@H]2C(=C)C(=O)O[C@@H]2[C@H]2[C@](C)(O)[C@@H](Cl)[C@@H]3O[C@@]32[C@]1(C)O | 9.7 | –
C=C1C(=O)O[C@H]2[C@@H]1[C@@H](OC(=O)C=C(C)C)C[C@@](C)(O)[C@@]13C=C[C@@](C)(OO1)[C@H]23 | 7.2 | –
CNC(=N)NCCC[C@H](N)C(=O)O [TILARGININE] | 25.8 | –
